The record followed here is ChEMBL document CHEMBL1124216, “A novel class of potential central nervous system agents. 3-Phenyl-2-(1-piperazinyl)-5H-1-benzazepines” (1988).

What all share (format): functional
Experiment [1] relates to Mus musculus. Briefly: The homovanillic acid (HVA) levels in mouse brain at 10 mg/kg of dose. An outline of the steps: (§1)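 Mice dosed orally in 0.5% aqueous tragacanth; brains of five mice per compound pooled. Homovanillic acid measured in brain extracts and reported as brain level.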
For the next experiment, the system named is Canis familiaris. The experiment in a line: Inhibition of apomorphine induced emesis in dogs at 1 mg/kg of dose. Conditions: Canis lupus familiaris. An outline of the steps:
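Beagle dogs (10-15 kg), groups of three, given compound po in a gelatin capsule; 2 h later apomorphine hydrochloride 0.3 mg/kg sc. Vomiting counted for 1 h; mean inhibition as percent of control. ED50 is the dose giving 50% inhibition of emesis, by Litchfield-Wilcoxon.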

The test system of experiment [2] is Mus musculus. The experiment in a line: Antitremorine activity(TRM) of mice after peroral administration of 100 mg/kg of compound; No inhibition. Conditions: route oral.
In experiment [3] the test system is Mus musculus. The experiment in a line: Exploratory activity of mice determined by an antimex activity meter, 10 mg/kg of dose was administered perorally. The following applies: route oral.
In experiment [4] the test system is Mus musculus. Briefly: The homovanillic acid (HVA) levels in mouse brain at 50 mg/kg of dose. In a few lines:
as §1

Experiment [5] has as its system Mus musculus. The experiment in a line: Antiexploratory activity (EXPL) of mice determined by an antimex activity meter, 50 mg/kg of dose was administered perorally; Slight inhibition (31-50%). The following applies: route oral.
Experiment [6] concerns Mus musculus. The experiment in a line: 3,4 -Dihydroxy phenylacetic acid (DOPAC) levels in mouse brain at 10 mg/kg dose. In a few lines: (§2)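 Male Std-ddY mice, 20-25 g, dosed orally with compound in 0.5% aqueous tragacanth. DOPAC was measured fluorometrically after purification by column chromatography on Sephadex G-10 and QAE-Sephadex. Brains from five mice per compound were pooled for each determination.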

Experiment [7] has as its system Mus musculus. The experiment in a line: Antireserpine activity(RES) of mice after peroral administration of 50 mg/kg of compound; No inhibition. Conditions: route oral.
Experiment [8] concerns Mus musculus. The experiment in a line: Exploratory activity of mice determined by an antimex activity meter, 50 mg/kg of dose was administered perorally. The following applies: Mus musculus, po. An outline of the steps:
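Male Std-ddY mice (20-25 g), five per dose; compound in 0.5% aqueous tragacanth given orally. Two hours later each mouse placed in an Animex activity meter cage and locomotor activity counted for 3 min. Mean suppression expressed as percent inhibition of control; ED50 by Litchfield-Wilcoxon.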

Experiment [9] deals with Mus musculus. The experiment in a line: 3,4 -Dihydroxy phenylacetic acid (DOPAC) levels in mouse brain at 50 mg/kg dose. An outline of the steps:
as §2

In experiment [10] the test system is Mus musculus. The experiment in a line: Antimaximal electroshock seizure (MES) activity in mice after peroral administration of 100 mg/kg of compound; 0/5. The following applies: route oral. (In the maximal electroshock model the usual endpoint is tonic extension of the hind limbs.)
Experiment [11] concerns Mus musculus. Briefly: Antitremorine activity(TRM) of mice after peroral administration of mg/kg of compound; No inhibition.
In experiment [12] the test system is Mus musculus. The experiment in a line: Antimaximal electroshock seizure activity was determined in mice when administered perorally. The following applies: po.
The subject of experiment [13] is Mus musculus. Briefly: Antiexploratory activity (EXPL) of mice determined by an antimex activity meter, mg/kg of dose was administered perorally; Slight inhibition (31-50%).
The test system of experiment [14] is Mus musculus. Briefly: Antireserpine activity (RES) of mice after peroral administration of mg/kg of compound; Slight inhibition (31-50%).
Experiment [15] has as its system Mus musculus. The experiment in a line: Antiexploratory activity (EXPL) of mice determined by an antimex activity meter, 50 mg/kg of dose was administered perorally; Moderate inhibition (51-71%). The following applies: route oral.
Experiment [16] has as its system Mus musculus. Briefly: Antireserpine activity (RES) of mice after peroral administration of 50 mg/kg of compound; Moderate inhibition (51-71%). Conditions: route oral.
Experiment [17] relates to Mus musculus. Briefly: Antimaximal electroshock seizure (MES) activity in mice after peroral administration of 100 mg/kg of compound; 2/5. Conditions: route oral.
Experiment [18] concerns Mus musculus. The experiment in a line: Antiexploratory activity (EXPL) of mice determined by an antimex activity meter, 100 mg/kg of dose was administered perorally; No inhibition. Conditions: route oral.
In experiment [19] the test system is Mus musculus. Briefly: Antireserpine activity (RES) of mice after peroral administration of 100 mg/kg of compound; No inhibition. Conditions: route oral.
In experiment [20] the test system is Mus musculus. Briefly: Antiexploratory activity (EXPL) of mice determined by an antimex activity meter, 10 mg/kg of dose was administered perorally; Moderate inhibition (51-71%). The following applies: route oral.
For experiment [21], the system named is Mus musculus. The experiment in a line: Antiexploratory activity (EXPL) of mice determined by an antimex activity meter, 50 mg/kg of dose was administered perorally; Potent inhibition. The following applies: route oral.
In experiment [22] the test system is Mus musculus. The experiment in a line: Antitremorine activity(TRM) of mice after peroral administration of 100 mg/kg of compound. The following applies: route oral.
In experiment [23] the test system is Mus musculus. The experiment in a line: Antimaximal electroshock seizure (MES) activity in mice after peroral administration of 100 mg/kg of compound; 4/5. The following applies: route oral.
In experiment [24] the test system is Mus musculus. Briefly: Antireserpine activity (RES) of mice after peroral administration of 100 mg/kg of compound. Conditions: route oral.
Experiment [25] deals with Mus musculus. Briefly: Antimaximal electroshock seizure (MES) activity in mice after peroral administration of 10 mg/kg of compound; 0/5. Conditions: route oral.
The test system of experiment [26] is Mus musculus. The experiment in a line: Antipentylene tetrazole activity was determined in mice when administered perorally. Conditions: po. An outline of the steps: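 Groups of five male Std-ddY mice received compound orally in 0.5% tragacanth, then pentylenetetrazole 175 mg/kg ip. Blockade of the tonic extensor component scored as anticonvulsant. ED50 was the dose protecting 50% of animals (Litchfield-Wilcoxon).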

Experiment [27] relates to Mus musculus. The experiment in a line: Antiexploratory activity (EXPL) of mice determined by an antimex activity meter, 100 mg/kg of dose was administered perorally. Conditions: route oral.

On to `Cl.Cl.OCCN1CCN(C2=Nc3ccccc3CC=C2c2ccc(Br)cc2)CC1`, for which the Control with Mus musculus [1] is 181%; in the experiment with Mus musculus [4], 335%; in the experiment with Mus musculus [6], 106%; with Mus musculus [9], 291%. In the experiment with Canis familiaris, this compound gave an inhibition in vivo at 1 mg/kg of 72.5%. Further, the inhibition in vivo at 100 mg/kg in the experiment with Mus musculus [2] is below 30%. The inhibition in vivo at 10 mg/kg in the experiment with Mus musculus [3] is 31.9%. For the same compound, the results for the inhibition in vivo at 50 mg/kg with Mus musculus [5], in the experiment on Mus musculus [7] and in the experiment on Mus musculus [8] were 31%, below 30% and 36.1%, respectively. This compound registered an Activity with Mus musculus [10] of 0.

On to `Cl.Cl.OCCN1CCN(C2=Nc3ccccc3CC=C2c2ccccc2)CC1`, for which the Inhibition in the experiment with Mus musculus [11] was below 30%; in the experiment on Mus musculus [13], 31%; in the experiment on Mus musculus [14] it was 31%. The ED50 in the experiment on Mus musculus [12] is above 100 mg/kg. Further, the Activity in the experiment with Mus musculus [10] was found to be 0.

For the compound `CN1CCN(C2=Nc3ccccc3CC=C2c2ccc(O)cc2)CC1`, the inhibition in vivo at 50 mg/kg with Mus musculus [15] and in the experiment with Mus musculus [16] was 51% each time.

Turning to `CCN1CCN(C2=Nc3ccc(Br)cc3CC=C2c2ccc(Cl)cc2)CC1.O=C(O)/C=C/C(=O)O`, the Activity with Mus musculus [17] amounted to 2. The inhibition in vivo at 100 mg/kg with Mus musculus [2], with Mus musculus [18] and with Mus musculus [19] was below 30% in each case.

Take `Fc1ccc(C2=CCc3ccccc3N=C2N2CCN(C3CCCCC3)CC2)cc1.O=C(O)/C=C/C(=O)O`: the Control was determined as 295% in the experiment with Mus musculus [1], 343% in the experiment on Mus musculus [4], 244% with Mus musculus [6] and 334% in the experiment on Mus musculus [9]. Further, the inhibition in vivo at 1 mg/kg in the experiment on Canis familiaris was found to be 46%. In addition, the values for the inhibition in vivo at 10 mg/kg in the experiment on Mus musculus [20] and in the experiment on Mus musculus [3] were 51% and 61.4%, respectively. Further, the values for the inhibition in vivo at 50 mg/kg in the experiment with Mus musculus [21] and with Mus musculus [8] were above 71% and 84.6%, respectively.

For the compound `CN1CCN(C2=Nc3ccc(Cl)cc3CC=C2c2ccccc2)CC1.Cl.Cl`, the values for the inhibition in vivo at 100 mg/kg with Mus musculus [22], in the experiment on Mus musculus [24] and in the experiment with Mus musculus [27] were above 71%, below 30% and below 30%, respectively. Further, the figures for the Activity in the experiment on Mus musculus [23] and with Mus musculus [25] were 4 and 0, respectively. Also, the ED50 was 89.4 mg/kg in the experiment with Mus musculus [12] and 42.9 mg/kg in the experiment on Mus musculus [26].

A word on the inhibition in vivo: it is the change of the read-out against control, counted positive when it falls. Read a low inhibition in vivo as a weak effect. The term Inhibition denotes how much of the control response was suppressed. High values mean a strong effect, low ones a weak effect. Usually ED50 stands for the dose at which the effect has come halfway, by size or by number of responders.
